Screening data from PubChem BioAssay.
L929 necroptosis – L929 zVAD cell death inhibition. L929 zVAD necroptosis rescue, ATP luminescence, 24 h; with zVAD 60 µM. AID 1377. viability rescue, % at 10 µM. hit rate 0.38% among 220,000;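 active = activation, scaled between plate controls, above about 75%, limit read from the data; inactive = activation under that limit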;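 note: 0% = zVAD with DMSO and 100% = DMSO alone without zVAD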
TNF necrop inh – TNF-alpha cell death inhibition in Jurkat FADD-/- cells; Jurkat FADD-/- TNF necroptosis rescue, ATP luminescence, 24 h; 0 = TNF only, 100 = no-TNF cells; activation (protection from cell death), % at 10 µM; hit rate 0.068% among 220,000; AID 463075;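 active = activation, meaning protection from cell death, of at least 50% relative to plate controls; inactive = activation below 50%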;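 note: necroptosis triggered by 40 ng/mL TNF-alpha added together with compound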
MDM2 E3 inh – Mdm2 E3 ligase (human) inhibition | Q00987 | cell-based MDM2 ubiquitination luciferase reporter, 2 h; 0 = plate control, 100 = twice control, blank-subtracted | signal enhancement, % at 5 µM | hit rate 0.11% among 210,000 | AID 1230;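 active = signal enhancement of 30% or more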;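 note: luminescence tracks abundance of the self-degrading MDM2-luciferase fusion protein; higher signal means inhibition of MDM2 E3 ligase activity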
Target sequence (Q00987 whole entry, looked up, the tested form may be a part): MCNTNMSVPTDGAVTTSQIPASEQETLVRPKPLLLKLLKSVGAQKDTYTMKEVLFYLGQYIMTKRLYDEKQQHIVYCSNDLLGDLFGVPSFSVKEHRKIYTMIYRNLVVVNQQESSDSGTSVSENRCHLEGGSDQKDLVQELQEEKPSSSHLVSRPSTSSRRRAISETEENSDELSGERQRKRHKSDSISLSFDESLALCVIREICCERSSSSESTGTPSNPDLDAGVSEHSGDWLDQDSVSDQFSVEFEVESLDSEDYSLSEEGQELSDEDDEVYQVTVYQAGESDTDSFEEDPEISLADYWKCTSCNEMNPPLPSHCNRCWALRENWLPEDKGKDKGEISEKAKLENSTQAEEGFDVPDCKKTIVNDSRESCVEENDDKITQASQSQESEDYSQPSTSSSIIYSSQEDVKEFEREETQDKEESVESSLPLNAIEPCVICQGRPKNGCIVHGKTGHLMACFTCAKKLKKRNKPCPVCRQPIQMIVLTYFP
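System: stable MDM2–luciferase fusion reporter cells / Input: 2000 cells seeded into each well / Schedule: 4 h settle plus 2 h compound, 37 °C / Compound: single-point 5 µM / Buffer or medium: cells held in DMEM / Benchmarks: control and blank well means / Evaluation: percent signal gain over controls, blank-subtracted / Measured by: luciferase luminescence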
Wee1 stabilizer – blocks degradation of human Wee1 kinase | P30291 | HeLa Luc-Wee1K328M stability, luciferase luminescence; 100% = proteasome inhibitor MG132 effect | reporter increase, % at 5 µM | hit rate 1.2% among 220,000 | AID 1321;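 active = activation above the mean of all tested compounds plus 3 SD, set per screening run, cut at about 8.8% in these data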;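 note: cells exposed to compound for 20 h before luminescence read; 0% = DMSO alone and 100% = MG132 at 30 µM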
Pf gametocyte – inhibitors of late stage P. falciparum gametocyte viability; P. falciparum stage V gametocytes, ATP luminescence, 24 h; inhibition, % at 10.9 µM; hit rate 0.065% among 150,000; AID 743093;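 active = inhibition above the mean plus 3 SD of compounds within the control limits, set per campaign, cut at about 38% in these data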;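 note: 0% = DMSO wells and 100% = medium only without gametocytes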
Wee1 degr conf – human Wee1 degradation inhibition, confirmation. shares compounds with Wee1 stabilizer. HeLa Luc-Wee1K328M degradation, luminescence; vehicle 0%, proteasome-blocked wells 100%. activation, % at 5 µM. hit rate 4% among 1,100. AID 1410; in the data active = activation above about 8.9%
* marks the source's active call; other numbers are inactive results; · = no result shown. Shown are actives, neighbours in structure and some others; about 1.6% of the full set was active somewhere.

SMILES	L929 necroptosis	TNF necrop inh	MDM2 E3 inh	Wee1 stabilizer	Pf gametocyte	Wee1 degr conf
C=CS(=O)(=O)c1ccc(Oc2ccc(S(=O)(=O)C=C)cc2)cc1	·	32.2	64.3*	15.2*	-6.4	14.2*
CC(C)Cn1c(N)c(C(=O)COC(=O)c2ccc(O)cc2)c(=O)n(C)c1=O	2.0	0.2	-3.7	-3.5	-29.1	·
N=c1c2c3c(sc2ncn1Cc1ccco1)CCCCC3	-0.9	2.8	-5.6	11.6*	-16.1	-1.7
Cc1ccc(C)c(NC(=O)CSc2nc(N)c(NC(=O)c3cccs3)c(=O)[nH]2)c1	·	0.6	·	1.1	·	·
Cn1ccnc1SCC(=O)Nc1nc2ccccc2s1	1.2	2.0	10.1	13.6*	-2.1	5.2
O=C(Nc1ccc2c(c1)OCO2)N1CCN(c2ncccn2)CC1	-0.3	-1.0	-3.3	-0.1	·	·
COCCNC(=O)c1ccc2ccccc2n1	0.4	-4.4	-16.1	5.8	-6.9	·
CCOC(=O)c1c(C)[nH]c(C2=NNC(=Nc3ccccc3)SC2)c1C	5.8	-6.2	-9.1	0.8	-9.0	·
Cc1nc2ccccc2n1C1CCN(CC(=O)Nc2ccccc2Br)CC1	1.4	-3.1	0.6	2.5	-6.8	·
CCN(CC)C(=O)c1sc2c(c1C)c(=O)n(-c1ccc(OC)cc1OC)c(=O)n2CC(=O)c1ccccc1	-1.6	-0.5	-11.6	11.9*	-1.6	-1.0
Cc1c(NC(=S)NC(C)(C)C)c(=O)n(-c2ccccc2)n1C	1.7	0.7	2.8	13.7*	·	-1.6
CCOC(=O)c1ccc2ncc(C(=O)OCC)c(NCCN(C)C)c2c1	28.1	1.0	·	21.0*	·	0.6
CCOC(=O)c1c(N)sc(C(=O)N2CCCC(C(N)=O)C2)c1C (centres undefined)	0.9	2.1	·	-1.8	·	·
CCOC(=O)CN(C(=O)COc1ccc2c(C)cc(=O)oc2c1)c1ccc(OCC)cc1	-0.7	1.3	·	13.0*	6.2	1.1
COc1cccc(CC2(CO)CCN(Cc3ccc(NC(C)=O)cc3)CC2)c1	-0.3	1.0	-10.2	21.6*	·	-1.9
COc1ccc(Nc2nc(N)nc(CSc3nccn3C)n2)cc1	7.6	1.3	-8.6	11.7*	·	1.3
C/C(=N\NC(=O)c1ccc(N2CCCC2=O)cc1)c1ccncc1	-0.1	0.9	-12.8	14.9*	-12.8	0.4
COC(=O)Cc1c(C(=O)OC)nnn1-c1ccc(OC(F)(F)F)cc1	-1.2	0.1	-16.7	15.9*	4.7	4.7
CC(/C=N/Nc1nnc2c(n1)[nH]c1ccccc12)=C\c1ccco1	0.0	0.4	-18.3	2.2	·	·
Cc1ccc(N2CCN(C(=O)N3CCOCC3)CC2)cc1C	1.0	-0.5	-22.5	11.7*	0.9	6.0
Cn1cc(CC(=O)NC2CCCCC2)c2ccccc21	1.9	1.7	7.5	-1.4	-9.2	·
Cc1ccc(C(=O)CC(C(=O)O)P(=O)(c2ccccc2)c2ccccc2)cc1 (centres undefined)	-0.7	0.9	2.3	14.4*	-32.8	0.6
Cc1ccc(OCC(O)Cn2c3ccccc3c3ccccc32)cc1 (centres undefined)	3.3	-6.3	12.9	-3.1	·	·
O=C(Nc1ccc(CN2CCS(=O)(=O)CC2)cc1)c1ccc(Cl)cc1	1.6	0.7	-4.7	10.9*	2.9	-0.3
Cc1c(NC(=O)c2cnn3c2NC(c2ccccc2)CC3C(F)(F)F)c(=O)n(-c2ccccc2)n1C (centres undefined)	1.3	-1.6	-13.0	2.0	·	·
O=C(CCC(=O)N(CC(=O)NC1CCCC1)Cc1ccc2c(c1)OCO2)Nc1ccccn1	-0.5	-4.4	0.1	2.6	21.4	·
Cc1ccc2nc(C3CCN(CC(=O)Nc4ccc5c(c4)OCCO5)CC3)[nH]c2c1	0.1	-3.0	-15.1	12.1*	·	-0.2
O=c1[nH]c(=S)c2ncn(-c3ccccc3)c2[nH]1	1.0	-1.1	-10.4	1.6	8.8	·
O=C1CC(c2ccccc2)CC(O)=C1C=NCc1ccccc1 (centres undefined)	-0.2	-1.2	-5.1	-2.0	0.4	·
